# Source: PubChem BioAssay (Broad Institute)
# PGC1a acetyl inh – lowers PGC1a acetylation signal in U2OS cells | AID 651687 | AlphaScreen anti-acetyl-lysine; with virally co-expressed GCN5 acetyltransferase | actives 0.17% (n = 350,000) | inhibition, % at 15.6 µM;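 active = every replicate shows inhibition of at least 40%; inconclusive = mean inhibition at least 40% but some replicate below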;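 note: 0% = neutral control wells and 100% = positive control wells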
# FGF22 binding – shifts melting point of recombinant human FGF22; recombinant FGF22 thermal shift, SYPRO orange fluorescence; percent of sucrose octasulfate shift, DMSO zero; activity (Tm shift, normalised), % at 9.99 µM; Q9HCT0; AID 651658; actives 1.5% (n = 340,000);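 active = mean Tm shift, scaled 0 neutral to 100 positive control, at about 1.3% or above, every replicate too, limit read from the data; inconclusive = no clear call, values can overlap the other calls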
# Target sequence (Q9HCT0 whole entry, looked up): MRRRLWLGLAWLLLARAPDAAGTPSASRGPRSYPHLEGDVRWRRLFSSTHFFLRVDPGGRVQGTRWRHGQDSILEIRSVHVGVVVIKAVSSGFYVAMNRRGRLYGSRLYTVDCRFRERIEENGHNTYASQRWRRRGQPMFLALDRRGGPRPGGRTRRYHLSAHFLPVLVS
# Ecoli rRNA inh – inhibits bacterial ribosomal RNA function over humanized ribosomes | E. coli WT GFP vs humanized-ribosome RFP mutants, fluorescence, 24 h; stronger effect = lower value; DMSO median 0, no signal -100 | GFP signal change (wild-type ribosome), % (no concentration beside the values) | actives 1.6% (n = 350,000) | AID 720706;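 active = significant combined selectivity score with lowered wild-type GFP, culture density cut under 30%, mutant RFP and density less affected; inactive = any of these conditions unmet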
# Cneo AK release – Cryptococcus neoformans lysis via adenylate kinase release; lysis activity, % at 15 µM; AID 651654; actives 0.2% (n = 360,000); C. neoformans lysis, adenylate kinase release luminescence, 4 h; normalised: neutral wells 0, clomiphene wells 100;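 active = mean lysis activity across replicates of at least 80%, whatever share of replicates individually reach that level; inactive = mean lysis activity below 80%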
#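 Material: C. neoformans cells | Amount: Yeast cell density of 5 × 10^6 cells/mL | Medium: Fresh YPD growth medium | Dosing: Single dose | Times: Static 4 h at 37 °C with compound, 1 h detection | Detection: AK luminescence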
# Vif inh – blocks HIV Vif function. HEK293T cells, Vif self-association by quenched fluorescence, imaging, 24 h. inhibition, % at 7.49 µM. actives 0.35% (n = 340,000). AID 602346; in the data active = inhibition above about 50%, passing the limit was not always enough; inconclusive = no clear call, values can overlap the other calls; inactive = below about 31%
# PglD inh – blocks C. jejuni PglD acetyltransferase activity | purified PglD enzyme, DTNB colorimetric CoA detection | inhibition, % at 12.5 µM | actives 0.098% (n = 360,000); in the data active = inhibition above about 16%, passing the limit was not always enough; inconclusive = no clear call, values can overlap the other calls
# Numbers without * were called inactive; ? = inconclusive; · = no result given; + = active, no number; ! = a repeat was not active. This is a sample that favours compounds with a hit; in the whole collection about 2.9% have one here.
SMILES,PGC1a acetyl inh,FGF22 binding,Ecoli rRNA inh,Cneo AK release,Vif inh,PglD inh
Cc1ccc(-c2cnc3c(c2)C(=O)N([C@H](C)CO)C[C@@H](C)[C@@H](CN(C)C)O3)cc1,8,0,2,-6,·,-3
COCC(=O)N1[C@H](C(=O)Nc2ccccc2)[C@@H](CO)[C@@H]2Cn3c(ccc(-c4ccncc4)c3=O)[C@@H]21,·,0,2,1,·,1
COc1ccc(Nc2nc(C(=O)N3CCc4cc(OC)c(OC)cc4C3)cs2)cc1,8,0,-39*,·,-2,·
Cc1cc(N(C)C)ccc1N=Nc1ccc(N)cc1,·,-1,-51*,0,2,-2
CNC[C@@H]1OCCCC[C@H](C)Oc2ccc(NC(=O)c3ccccc3)cc2C(=O)N([C@@H](C)CO)C[C@@H]1C,-40,0,1,82*,·,-41
C/C=C/c1ccc([C@H]2[C@@H](CO)N(C(=O)CC)[C@@H]2CNC(=O)C2CC2)cc1,-9,0,0,91*,·,2
O=C(Nc1ccc2c(c1)OCO2)N[C@H]1CC[C@@H](CCNC(=O)C2CC2)O[C@@H]1CO,2,0,-1,-4,·,0
O=C(N/N=C/c1ccc([N+](=O)[O-])o1)c1cc2c(ccc3ccccc32)o1,·,0,-24*,·,2,·
C[C@@H]1CN([C@H](C)CO)C(=O)c2cc(NC(=O)CCC(F)(F)F)ccc2O[C@@H](C)CCCCO[C@H]1CN(C)Cc1ccc(Cl)c(Cl)c1,23,0,3,54,·,1
Cc1ccccc1CN(C)CC(=O)Nc1cccc(S(=O)(=O)N(C)c2ccccc2)c1,·,0,-21*,·,-4,·
CC(=O)c1c(C)nc2ccc(C)cc2c1-c1ccccc1,9,0,-36*,-2,10,·
COC(=O)\C(C(C)=O)=C(/C=C/C=C/N(C)C)N(C)C,5,·,·,0,62*,0
CNC[C@H]1Oc2c(NS(=O)(=O)c3cccs3)cccc2C(=O)N([C@H](C)CO)C[C@@H]1C,-3,0,2,96*!,-3,-3
COc1cc(C2=NOC(C(=O)NCc3ccc(F)cc3)C2)cc(OC)c1OC (stereo not drawn),-6,·,·,12,60*,-2
Cc1cccc(N2CCN(C(=O)c3cc4ccccc4oc3=O)CC2)c1C,·,0,-9,0,68*,-2
Cc1[nH]n(-c2ccccc2)c(=O)c1C(c1ccc(C(=O)O)cc1)c1c(C)[nH]n(-c2ccccc2)c1=O,·,0,-19*,·,-4,·
CC(C)(C)c1ccc(OCCNC(=O)Cc2ccc(F)cc2)cc1,·,1.6*,·,·,-1,·
CCc1nc2ccccc2c(=O)n1NC(=O)c1c(O)c2ccccc2n(CC)c1=O,·,0,-30*,·,8,·
C[C@@H]1CN([C@H](C)CO)C(=O)Cc2cc(NC(=O)Nc3ccc(F)cc3)ccc2O[C@@H]1CN(C)Cc1ccc(Cl)c(Cl)c1,-1,0,3,-15,·,0
CC(C)NC(=O)Nc1ccc2c(c1)CC(=O)N(C)C[C@H](C)[C@H](CN(C)C(=O)OC(C)(C)C)O2,·,·,-2,·,·,·
Cc1ccccc1Nc1nnc(SCC2CCCCO2)s1 (stereo not drawn),2,0,-22*,-10,10,-5
CN1C(=O)c2cc(NC(=O)c3ccc(F)cc3)ccc2OC[C@H]2O[C@@H](CC(=O)NCC3CCCCC3)CC[C@@H]21,-2,0,-8,0,·,0
COc1ccc2c3c([nH]c2c1)[C@H](CO)N(C(=O)C1CCCC1)CC31CN(Cc2nccs2)C1,·,0,-4,·,·,·
CCCC#Cc1cnc2c(c1)C(=O)N([C@@H](C)CO)C[C@H](C)[C@@H](CN(C)C(=O)C1CCC1)O2,0,0,1,-1,·,-2
Cc1noc(C)c1NC(=O)Nc1ccc2c(c1)C(=O)N([C@H](C)CO)C[C@@H](C)[C@H](CN(C)C(=O)Nc1ccc(F)cc1)OCCCC[C@@H](C)O2,-7,0,-3,99*,·,-4
SMILES,PGC1a acetyl inh,FGF22 binding,Ecoli rRNA inh,Cneo AK release,Vif inh,PglD inh
COc1ccc(S(=O)(=O)N(C)C[C@@H]2Oc3ccc(NC(=O)C4CC4)cc3C(=O)N([C@H](C)CO)C[C@H]2C)cc1,8,0,3,55,·,16*
CC(C)CNC(C)C(=O)Nc1ccc(S(N)(=O)=O)cc1 (stereo not drawn),10,43*,10,·,9,·
COc1ccc(Nc2nc(C(=O)N3CCc4ccccc4C3)cs2)cc1,-4,1,-48,·,-11,·
C[C@H](CO)N1C[C@H](C)[C@H](CN(C)Cc2ccccc2F)Oc2cc(C3=CCCC3)ccc2S1(=O)=O,-18,0,2,101*,·,-1
CCCNC(=O)Nc1ccc2c(c1)C(=O)N(C)C[C@@H](OC)[C@@H](C)CN(C(=O)CC)[C@H](C)CO2,2,·,2,91*,·,-3
COc1ccc(Nc2nc3c(C)cccc3cc2C#N)cc1,5,43*,9,·,-2,·
Cc1cccc(S(=O)(=O)N2CCCCN3[C@H](CO)[C@@H](c4ccc(C#CC(C)C)cc4)[C@H]3C2)c1,3,0,-29,1,·,11
CCCNC(=O)[C@@H]1[C@@H](CO)[C@@H]2Cn3c(ccc(-c4cccc(F)c4)c3=O)[C@H]1N2CCC,·,0,0,-4,·,1
O=C(C[C@H]1C=C[C@H](NS(=O)(=O)c2ccccc2)[C@@H](CO)O1)N1CCC(Cc2ccccc2)CC1,-8,0,2,·,·,·
C=CCOc1ccc(/C=C2\SC(=S)N(C(C(=O)O)c3ccccc3)C2=O)cc1 (stereo not drawn),1,0,-42*,·,-12,·
CC(C)C#Cc1cnc2c(c1)C(=O)N([C@H](C)CO)C[C@@H](C)[C@H](CN(C)C(=O)Nc1cc(F)ccc1F)O2,-9,0,-4,-9,·,1
C[C@H](CO)N1C[C@H](C)[C@H](CN(C)Cc2ccc(C(F)(F)F)cc2)OCCCC[C@H](C)Oc2ccc(NS(=O)(=O)c3ccc(F)cc3)cc2C1=O,17,-1,-4,1,·,1
O=C(Nc1ccccc1F)N[C@@H]1CC[C@H](CCNS(=O)(=O)c2ccc(F)cc2)O[C@H]1CO,-10,0,0,52,·,-2
C[C@@H]1CN([C@@H](C)CO)C(=O)c2cccc(NS(=O)(=O)c3ccccc3)c2O[C@@H]1CN(C)S(C)(=O)=O,10,0,3,-2,·,-2
O=C(c1ccccc1NS(=O)(=O)c1cccc2cccnc12)N1CCOCC1,-15,43*,13,·,28,·
CNC[C@@H]1Oc2ccc(NC(=O)Cc3cn(C)c4ccccc34)cc2C(=O)N([C@H](C)CO)C[C@@H]1C,2,0,0,7,·,2
C[C@@H]1CN([C@H](C)CO)C(=O)c2cc(NC(=O)Nc3cccc4ccccc34)ccc2O[C@@H](C)CCCCO[C@H]1CN(C)C,-3,·,·,·,·,·
Cc1cccc(C)c1NC(=S)N(Cc1ccccc1)Cc1cccs1,·,0,-21*,2,0,4
CN1C(=O)c2cc(NC(=O)C3CCOCC3)ccc2OC[C@H]2O[C@@H](CC(=O)NCc3ccc4c(c3)OCO4)CC[C@@H]21,·,0,1,-10,·,-3
COc1ccc(-n2cc(-c3ccccc3)[n+]3c2CCCCC3)cc1,-6,0,-30*,·,-12,·
O=C1CSc2ccc(S(=O)(=O)NCc3ccc(F)cc3)cc2N1,-9,0,-19,-4,-9,-3
CCOC(=O)C1=C(N)Oc2cc(O)ccc2C1c1ccc([N+](=O)[O-])cc1 (stereo not drawn),-8,0,-44*,·,-1,·
Cc1ccc(-c2nc3ccc(Cl)cn3c2Cc2ccccc2C(F)(F)F)cc1,-2,0,-7,-3,17,-2
O=C(CN1C(=O)NC(Cc2c[nH]c3ccccc23)C1=O)Nc1ccccc1Br (stereo not drawn),6,0,-6,-3,-10,2
NC(=O)C1Cc2ccccc2CN1C(=O)c1cc(C2CC2)nn1-c1ccccc1 (stereo not drawn),·,0,-21*,0,1,3
O=C(c1ccc2c(c1)OCO2)N1C[C@H]2[C@@H](c3ccccc31)[C@@H](CO)N2CC1CCCC1,-18,0,-40,1,·,3
Cc1ccc2nc(NC(=S)NC(=O)c3ccco3)sc2c1,·,0,-15*,·,1,·
CC(=O)Nc1ccc(C(=O)CSc2nnc(-c3ccccc3F)n2CCc2ccccc2)cc1,-6,0,-35*,·,-4,·
